The source of these data is ChEMBL document CHEMBL5653631, “A Potent and Selective ULK1 Inhibitor Suppresses Autophagy and Sensitizes Cancer Cells to Nutrient Stress” (iScience, 2018).

For experiment [1], the target named is Leucine-rich repeat serine/threonine-protein kinase 2 (Homo sapiens) (UniProt Q5S007). Nature of the experiment: Inhibition of human recombinant LRRK2 at 40 nM in presence of ATP by radiometric assay relative to control.
Experiment [2] concerns the target T1, Mitogen-activated protein kinase kinase kinase 7 (Homo sapiens) (UniProt O43318).
T1 sequence (whole entry): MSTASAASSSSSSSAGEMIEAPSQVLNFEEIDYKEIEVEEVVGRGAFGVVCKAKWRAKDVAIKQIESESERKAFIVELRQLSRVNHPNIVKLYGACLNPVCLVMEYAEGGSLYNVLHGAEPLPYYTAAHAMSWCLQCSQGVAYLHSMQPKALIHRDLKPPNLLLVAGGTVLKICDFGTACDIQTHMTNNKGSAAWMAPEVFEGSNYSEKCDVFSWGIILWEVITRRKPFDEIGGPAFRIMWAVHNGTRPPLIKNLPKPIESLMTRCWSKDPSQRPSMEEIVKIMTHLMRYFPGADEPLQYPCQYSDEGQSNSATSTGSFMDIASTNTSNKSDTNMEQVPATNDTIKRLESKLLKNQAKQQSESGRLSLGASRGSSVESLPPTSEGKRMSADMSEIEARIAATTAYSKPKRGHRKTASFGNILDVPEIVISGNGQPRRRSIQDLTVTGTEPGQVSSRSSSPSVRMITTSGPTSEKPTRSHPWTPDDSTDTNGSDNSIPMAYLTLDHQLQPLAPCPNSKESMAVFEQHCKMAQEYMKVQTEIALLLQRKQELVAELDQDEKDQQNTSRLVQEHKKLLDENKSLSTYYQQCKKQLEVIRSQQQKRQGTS
Nature of the experiment: Inhibition of human recombinant TAK1 at 40 nM in presence of ATP by radiometric assay relative to control.

Experiment [3] addresses T2, Inhibitor of nuclear factor kappa-B kinase subunit alpha (Homo sapiens) (UniProt O15111).
T2 sequence (whole entry): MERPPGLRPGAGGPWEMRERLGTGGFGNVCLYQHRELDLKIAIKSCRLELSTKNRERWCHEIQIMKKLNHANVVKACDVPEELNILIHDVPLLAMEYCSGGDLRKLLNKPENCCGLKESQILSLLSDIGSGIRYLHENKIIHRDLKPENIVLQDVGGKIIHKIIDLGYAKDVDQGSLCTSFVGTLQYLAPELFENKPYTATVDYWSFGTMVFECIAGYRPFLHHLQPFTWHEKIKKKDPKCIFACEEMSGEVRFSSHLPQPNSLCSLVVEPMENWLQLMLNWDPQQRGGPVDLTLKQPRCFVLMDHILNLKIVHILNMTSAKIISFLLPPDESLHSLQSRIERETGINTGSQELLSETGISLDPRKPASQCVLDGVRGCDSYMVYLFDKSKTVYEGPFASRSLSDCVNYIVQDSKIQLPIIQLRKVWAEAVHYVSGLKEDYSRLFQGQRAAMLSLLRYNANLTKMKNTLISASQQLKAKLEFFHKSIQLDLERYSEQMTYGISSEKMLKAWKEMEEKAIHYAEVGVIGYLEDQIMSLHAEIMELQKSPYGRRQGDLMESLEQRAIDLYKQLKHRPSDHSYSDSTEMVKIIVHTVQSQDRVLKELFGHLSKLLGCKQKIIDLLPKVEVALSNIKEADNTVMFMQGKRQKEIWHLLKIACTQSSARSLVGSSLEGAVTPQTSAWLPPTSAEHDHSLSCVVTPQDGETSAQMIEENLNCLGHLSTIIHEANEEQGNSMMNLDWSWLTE
Description: Inhibition of human recombinant IKKa at 40 nM in presence of ATP by radiometric assay relative to control.

The target of experiment [4] is Calcium/calmodulin-dependent protein kinase type 1D (Homo sapiens) (UniProt Q8IU85). Nature of the experiment: Inhibition of human recombinant CaMK1d at 40 nM in presence of ATP by radiometric assay relative to control.
Calcium/calmodulin-dependent protein kinase type 1D (Homo sapiens), sequence (Q8IU85 whole entry, looked up): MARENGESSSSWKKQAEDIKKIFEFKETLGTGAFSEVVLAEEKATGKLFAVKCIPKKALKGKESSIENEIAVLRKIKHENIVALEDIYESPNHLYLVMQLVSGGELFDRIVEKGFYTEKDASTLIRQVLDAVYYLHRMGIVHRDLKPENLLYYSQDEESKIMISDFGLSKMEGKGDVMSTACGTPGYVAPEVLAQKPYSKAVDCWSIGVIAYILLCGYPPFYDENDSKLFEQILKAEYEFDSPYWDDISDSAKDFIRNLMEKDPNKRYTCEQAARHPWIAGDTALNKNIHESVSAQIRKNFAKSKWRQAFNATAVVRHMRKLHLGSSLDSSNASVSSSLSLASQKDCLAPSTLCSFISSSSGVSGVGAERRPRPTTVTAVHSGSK
Experiment [5] deals with Ephrin type-A receptor 2 (Homo sapiens) (UniProt P29317). Nature of the experiment: Inhibition of human recombinant EphA2 at 500 nM in presence of ATP by radiometric assay relative to control.
Ephrin type-A receptor 2 (Homo sapiens), sequence (P29317 whole entry): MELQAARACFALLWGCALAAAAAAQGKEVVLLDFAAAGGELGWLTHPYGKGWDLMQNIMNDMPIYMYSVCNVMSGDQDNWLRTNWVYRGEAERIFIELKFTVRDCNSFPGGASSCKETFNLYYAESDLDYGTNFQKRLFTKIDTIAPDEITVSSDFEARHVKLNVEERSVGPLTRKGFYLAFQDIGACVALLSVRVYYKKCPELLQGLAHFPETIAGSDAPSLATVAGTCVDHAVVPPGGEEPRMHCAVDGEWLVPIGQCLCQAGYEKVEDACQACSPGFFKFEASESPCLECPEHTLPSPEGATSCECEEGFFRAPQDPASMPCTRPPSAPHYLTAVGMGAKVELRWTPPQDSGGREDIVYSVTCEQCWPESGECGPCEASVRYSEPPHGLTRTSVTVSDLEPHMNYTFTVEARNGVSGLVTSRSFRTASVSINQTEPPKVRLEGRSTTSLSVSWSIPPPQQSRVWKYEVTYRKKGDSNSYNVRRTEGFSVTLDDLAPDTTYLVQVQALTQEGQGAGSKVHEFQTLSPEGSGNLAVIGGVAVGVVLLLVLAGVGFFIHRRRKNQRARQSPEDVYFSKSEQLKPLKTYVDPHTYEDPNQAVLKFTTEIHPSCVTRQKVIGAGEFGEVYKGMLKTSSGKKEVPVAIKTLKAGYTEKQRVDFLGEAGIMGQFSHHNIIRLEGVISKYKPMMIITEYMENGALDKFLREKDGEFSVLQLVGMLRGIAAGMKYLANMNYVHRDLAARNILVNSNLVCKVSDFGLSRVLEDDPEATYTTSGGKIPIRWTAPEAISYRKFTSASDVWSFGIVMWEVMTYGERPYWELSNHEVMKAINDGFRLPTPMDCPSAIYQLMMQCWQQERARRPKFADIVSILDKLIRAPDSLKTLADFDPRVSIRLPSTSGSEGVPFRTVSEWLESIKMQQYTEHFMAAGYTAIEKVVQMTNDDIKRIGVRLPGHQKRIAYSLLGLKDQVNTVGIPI
Experiment [6] addresses T3, Serine/threonine-protein kinase DCLK2 (Homo sapiens) (UniProt Q8N568).
T3 sequence (whole entry): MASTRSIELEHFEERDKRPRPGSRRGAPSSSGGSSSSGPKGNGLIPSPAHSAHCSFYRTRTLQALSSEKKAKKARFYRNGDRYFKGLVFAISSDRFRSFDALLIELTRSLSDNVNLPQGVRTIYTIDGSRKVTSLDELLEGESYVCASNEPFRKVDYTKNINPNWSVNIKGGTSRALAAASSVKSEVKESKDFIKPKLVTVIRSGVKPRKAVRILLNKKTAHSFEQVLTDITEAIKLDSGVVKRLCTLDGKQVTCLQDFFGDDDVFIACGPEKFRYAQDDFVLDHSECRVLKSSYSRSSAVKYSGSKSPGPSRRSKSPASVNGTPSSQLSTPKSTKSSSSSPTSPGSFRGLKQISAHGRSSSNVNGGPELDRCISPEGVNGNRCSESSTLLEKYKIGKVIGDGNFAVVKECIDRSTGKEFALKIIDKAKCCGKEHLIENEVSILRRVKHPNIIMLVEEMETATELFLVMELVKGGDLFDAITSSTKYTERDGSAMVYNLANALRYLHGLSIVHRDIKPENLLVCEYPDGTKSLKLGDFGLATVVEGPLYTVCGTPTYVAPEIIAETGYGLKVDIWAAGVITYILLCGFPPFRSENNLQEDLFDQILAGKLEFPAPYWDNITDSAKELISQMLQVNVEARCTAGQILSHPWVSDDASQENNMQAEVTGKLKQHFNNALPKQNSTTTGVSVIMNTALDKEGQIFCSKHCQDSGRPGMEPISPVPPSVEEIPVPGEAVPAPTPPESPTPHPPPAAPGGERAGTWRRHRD
Description: Inhibition of human recombinant DCAMKL2 at 15 nM related to control ULK1.

For experiment [7], the target named is T4, Aurora kinase C (Homo sapiens) (UniProt Q9UQB9).
T4 sequence (whole entry): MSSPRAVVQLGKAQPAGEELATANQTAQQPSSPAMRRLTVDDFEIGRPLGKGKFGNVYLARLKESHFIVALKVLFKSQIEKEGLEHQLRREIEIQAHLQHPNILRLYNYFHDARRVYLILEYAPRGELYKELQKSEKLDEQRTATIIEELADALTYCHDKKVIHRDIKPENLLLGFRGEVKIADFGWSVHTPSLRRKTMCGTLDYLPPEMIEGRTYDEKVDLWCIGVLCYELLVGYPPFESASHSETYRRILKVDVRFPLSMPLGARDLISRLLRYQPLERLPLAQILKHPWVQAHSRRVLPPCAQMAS
Nature of the experiment: Inhibition of human recombinant AurC at 15 nM in presence of ATP by radiometric assay relative to control. Summed up:
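Part of a radiometric in vitro activity panel of 327 recombinant human kinases. Each kinase was tested in duplicate at one inhibitor concentration. Activity remaining was expressed as a percentage of the vehicle control, and percent inhibition was taken as 100 minus that value.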

The target in experiment [8] is Proto-oncogene tyrosine-protein kinase Src (Homo sapiens) (UniProt P12931). Description: Inhibition of human recombinant SRC at 15 nM in presence of ATP by radiometric assay relative to control.
Proto-oncogene tyrosine-protein kinase Src (Homo sapiens), sequence (P12931 2-536 limits assumed): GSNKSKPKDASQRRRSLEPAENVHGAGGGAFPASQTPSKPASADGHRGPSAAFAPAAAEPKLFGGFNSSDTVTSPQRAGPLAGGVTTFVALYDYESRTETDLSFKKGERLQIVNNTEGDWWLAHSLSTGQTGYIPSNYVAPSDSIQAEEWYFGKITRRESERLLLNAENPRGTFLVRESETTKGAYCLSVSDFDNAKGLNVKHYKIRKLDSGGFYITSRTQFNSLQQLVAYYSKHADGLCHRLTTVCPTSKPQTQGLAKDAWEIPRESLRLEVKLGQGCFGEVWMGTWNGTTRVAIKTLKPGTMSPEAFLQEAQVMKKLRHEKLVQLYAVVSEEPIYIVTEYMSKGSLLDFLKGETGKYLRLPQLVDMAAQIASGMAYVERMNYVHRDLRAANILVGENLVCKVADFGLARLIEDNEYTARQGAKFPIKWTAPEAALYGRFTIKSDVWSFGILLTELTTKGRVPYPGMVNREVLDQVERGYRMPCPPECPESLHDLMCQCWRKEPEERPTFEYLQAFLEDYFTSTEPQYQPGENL

For orientation: inhibition means the relative decrease from the control value, in per cent.

Leucine-rich repeat serine/threonine-protein kinase 2 (Homo sapiens), sequence (Q5S007 whole entry): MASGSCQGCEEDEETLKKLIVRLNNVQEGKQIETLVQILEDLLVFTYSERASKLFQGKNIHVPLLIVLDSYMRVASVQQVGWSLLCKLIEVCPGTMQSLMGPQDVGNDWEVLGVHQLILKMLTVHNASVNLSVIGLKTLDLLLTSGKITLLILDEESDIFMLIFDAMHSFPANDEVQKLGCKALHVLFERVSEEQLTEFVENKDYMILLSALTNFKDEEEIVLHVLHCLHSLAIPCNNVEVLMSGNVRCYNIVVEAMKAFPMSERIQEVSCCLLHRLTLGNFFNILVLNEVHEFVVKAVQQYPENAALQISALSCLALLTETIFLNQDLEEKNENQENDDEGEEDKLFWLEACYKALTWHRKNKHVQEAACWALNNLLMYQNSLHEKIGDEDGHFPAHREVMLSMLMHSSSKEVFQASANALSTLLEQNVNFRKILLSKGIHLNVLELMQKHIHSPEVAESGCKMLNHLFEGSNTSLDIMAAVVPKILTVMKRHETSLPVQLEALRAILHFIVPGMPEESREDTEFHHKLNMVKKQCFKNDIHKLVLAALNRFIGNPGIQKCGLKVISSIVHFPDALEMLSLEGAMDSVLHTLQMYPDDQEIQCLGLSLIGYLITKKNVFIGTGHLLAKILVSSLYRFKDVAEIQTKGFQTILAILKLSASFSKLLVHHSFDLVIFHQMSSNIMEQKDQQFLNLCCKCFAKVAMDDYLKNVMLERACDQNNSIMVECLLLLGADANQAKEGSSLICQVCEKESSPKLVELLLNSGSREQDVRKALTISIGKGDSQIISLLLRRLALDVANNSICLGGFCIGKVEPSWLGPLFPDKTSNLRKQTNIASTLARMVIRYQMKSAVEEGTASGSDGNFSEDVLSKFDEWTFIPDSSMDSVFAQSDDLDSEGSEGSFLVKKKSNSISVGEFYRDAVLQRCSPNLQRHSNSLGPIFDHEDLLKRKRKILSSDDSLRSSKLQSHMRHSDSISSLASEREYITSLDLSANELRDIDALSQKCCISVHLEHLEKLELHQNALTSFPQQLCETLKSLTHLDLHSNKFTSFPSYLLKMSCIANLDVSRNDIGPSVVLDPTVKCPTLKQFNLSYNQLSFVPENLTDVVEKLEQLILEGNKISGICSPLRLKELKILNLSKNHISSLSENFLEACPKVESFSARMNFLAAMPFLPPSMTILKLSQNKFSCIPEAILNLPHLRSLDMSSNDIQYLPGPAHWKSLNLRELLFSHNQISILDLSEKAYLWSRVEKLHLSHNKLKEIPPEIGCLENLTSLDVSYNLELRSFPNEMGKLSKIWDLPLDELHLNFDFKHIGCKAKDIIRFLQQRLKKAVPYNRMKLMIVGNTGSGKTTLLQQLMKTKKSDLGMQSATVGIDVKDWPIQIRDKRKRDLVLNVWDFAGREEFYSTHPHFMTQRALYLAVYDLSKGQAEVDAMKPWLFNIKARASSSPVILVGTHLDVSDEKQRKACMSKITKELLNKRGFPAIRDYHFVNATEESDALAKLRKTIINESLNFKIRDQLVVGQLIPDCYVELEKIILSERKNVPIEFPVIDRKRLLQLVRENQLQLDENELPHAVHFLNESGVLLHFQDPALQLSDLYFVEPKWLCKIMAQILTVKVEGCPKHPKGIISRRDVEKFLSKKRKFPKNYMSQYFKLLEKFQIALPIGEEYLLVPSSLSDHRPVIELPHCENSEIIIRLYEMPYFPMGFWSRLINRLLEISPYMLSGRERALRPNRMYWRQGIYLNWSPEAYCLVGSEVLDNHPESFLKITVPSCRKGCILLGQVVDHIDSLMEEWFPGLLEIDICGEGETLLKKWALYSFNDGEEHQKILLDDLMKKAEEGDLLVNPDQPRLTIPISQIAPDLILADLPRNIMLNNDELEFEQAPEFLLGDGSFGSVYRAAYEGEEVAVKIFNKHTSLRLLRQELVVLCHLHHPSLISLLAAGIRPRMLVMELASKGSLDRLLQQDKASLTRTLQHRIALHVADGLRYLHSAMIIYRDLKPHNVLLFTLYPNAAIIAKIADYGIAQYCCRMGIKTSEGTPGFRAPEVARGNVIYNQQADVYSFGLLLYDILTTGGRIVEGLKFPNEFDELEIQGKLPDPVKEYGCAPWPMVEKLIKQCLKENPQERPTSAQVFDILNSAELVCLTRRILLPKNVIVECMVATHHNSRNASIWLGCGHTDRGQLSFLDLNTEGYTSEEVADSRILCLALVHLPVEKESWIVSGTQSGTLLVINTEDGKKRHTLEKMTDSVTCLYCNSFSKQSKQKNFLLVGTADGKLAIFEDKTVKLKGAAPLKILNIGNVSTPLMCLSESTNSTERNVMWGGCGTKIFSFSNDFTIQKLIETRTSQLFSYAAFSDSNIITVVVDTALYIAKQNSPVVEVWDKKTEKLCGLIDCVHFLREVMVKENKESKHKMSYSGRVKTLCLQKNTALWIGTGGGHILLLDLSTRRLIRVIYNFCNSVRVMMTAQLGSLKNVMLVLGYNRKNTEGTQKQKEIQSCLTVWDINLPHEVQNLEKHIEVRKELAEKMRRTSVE

Consider `O=C(N[C@@H](C1CC1)C(F)(F)F)c1cc(-c2cnn3cc(-c4ccc(F)cc4)cnc23)cs1`, for which the inhibition was 3% in experiment [1], 0% in experiment [2], 0% in experiment [3] and 0% in experiment [4].

On to `CNC(=O)c1ccccc1Oc1nc(Nc2cc(OC)c(OC)c(OC)c2)ncc1Br`, for which the inhibition in experiment [5] was 2%.

Consider `CC(C)[C@H](NC(=O)c1cc(-c2cnn3cc(-c4ccc(OCCN5CCCCC5)cc4)cnc23)cs1)C(F)(F)F`, for which the fold change (FC) in experiment [6] was 0.14. The inhibition in experiment [7] turned out to be 8%; in experiment [8] it was 15%.
